Screening data: PubChem BioAssay, several laboratories
SUMO HTRF inh: SUMOylation inhibition. AID 2006. HTRF SUMOylation assay, SAE1/SAE2 + UBC9, in vitro. inhibition, % at 35 µM. P63279. hit rate 0.36% among 290,000; in the data active means inhibition above about 50%, passing the limit was not always enough
ALR H2O2 inh: inhibitors of human sulfhydryl oxidase ALR; purified ALR, DTT oxidation, H2O2 HRP-luminol luminescence; hit rate 3.8% among 290,000; P55789; inhibition, % (no concentration beside the values); AID 485317;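 active means mean replicate inhibition above about 79%, with every replicate also reaching it, limit read from the data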
Target sequence (P55789 whole entry, looked up): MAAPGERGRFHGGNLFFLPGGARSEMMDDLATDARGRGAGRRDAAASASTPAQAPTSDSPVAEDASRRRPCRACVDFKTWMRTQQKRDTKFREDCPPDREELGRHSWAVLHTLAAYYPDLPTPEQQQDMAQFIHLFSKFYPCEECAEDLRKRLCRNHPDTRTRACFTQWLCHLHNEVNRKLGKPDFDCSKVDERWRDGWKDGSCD
UBC13 inh: inhibitors of human UBC13 polyubiquitin chain formation; inhibition, % at 20 µM; hit rate 0.47% among 330,000; AID 485273; TR-FRET; in the data active means inhibition above about 45%, passing the limit was not always enough
Target sequence (P61088 whole entry, looked up): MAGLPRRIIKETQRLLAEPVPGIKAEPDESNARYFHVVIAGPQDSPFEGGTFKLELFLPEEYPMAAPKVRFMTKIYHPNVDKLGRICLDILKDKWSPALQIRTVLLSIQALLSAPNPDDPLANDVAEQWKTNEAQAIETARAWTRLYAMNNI
Rin1 Abl inh: human Rin1-Abl interaction inhibition | AID 588664 | inhibition, % at 7.35 µM | TR-FRET Rin1/Abl binding, biochemical | P00519+Q13671 | hit rate 0.4% among 360,000; in the data active means inhibition above about 5%, passing the limit was not always enough
RBBP9 inh: human RBBP9 hydrolase inhibition; inhibition, % at 7.94 µM; recombinant RBBP9, FP-Rh probe fluorescence polarization; AID 1515; hit rate 0.2% among 220,000;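 active means inhibition above the campaign mean of all tested compounds plus 3 SD, cut at about 14% in these data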
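Measured by – fluorescence polarization · Test system – RBBP9 protein · Input – 2.5 µM RBBP9 dispensing solution, before mixing · Measure – percent inhibition from mP, scaled between DMSO and no-protein wells · Benchmarks – DMSO-treated enzyme wells and wells lacking RBBP9 · Times – preincubation 30 min plus labeling 45 min at 25 °C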
PREPL inh: inhibitors of human prolyl oligopeptidase-like enzyme PREPL | Q4J6C6 | recombinant PREPL, fluorescence polarization activity-based probe | inhibition, % at 5.96 µM | hit rate 0.68% among 320,000; in the data active means inhibition above about 43%
Large screens that a line does not name were inactive. An excerpt weighted towards active compounds, which were near 4.3% of everything screened.

O=C(NO)c1ccc(OC(F)F)cc1	ALR H2O2 inh 98.7
Cc1c(CC(=O)N2CCN(C(=O)C3COc4ccccc4O3)CC2)c(=O)oc2cc(O)ccc12 (stereo unspecified)	none (no result: RBBP9 inh)
CCOc1ccc(-c2csc(NC(=O)CSCC(=O)O)n2)c2ccccc12	none
COc1ccc(NC(=O)NNC(=O)c2ccc3ccccc3c2)cc1OC	none (no result: RBBP9 inh)
N#CCC(=O)Nc1ccc(C(=O)NCC2(N3CCOCC3)CCCCC2)cc1	ALR H2O2 inh 98.7 (no result: SUMO HTRF inh, RBBP9 inh)
C#Cc1ccc([C@H]2C=C(C(=O)N3CCN(Cc4ccc5c(c4)OCO5)CC3)O[C@@H](OCC)[C@@H]2CCCO)cc1	none
COc1cccc(C(O)c2ncc(-c3ccccc3)[nH]2)c1 (stereo unspecified)	none (no result: SUMO HTRF inh, ALR H2O2 inh, UBC13 inh, RBBP9 inh, PREPL inh)
COc1ccc(N2CCN(CCNC(=O)CCNS(=O)(=O)c3cccs3)CC2)cc1	ALR H2O2 inh 93
Cc1ccc(S(=O)(=O)N2CCOCC2)cc1NC(=O)CSc1nccn1C	none (no result: ALR H2O2 inh)
COc1ccc(Cl)cc1NC(=S)NNC(=O)c1cccnc1	ALR H2O2 inh 89
O=C(CSc1nc(O)c(C(c2ccccc2)c2ccccc2)c(=O)[nH]1)N1CCOCC1	ALR H2O2 inh 91
COC(=O)C1=C(C)Nc2ccc(C)cc2S1	ALR H2O2 inh 98
Cc1ccc(-c2nc(CSCC(=O)NCCCN3CCOCC3)c(C)o2)cc1	ALR H2O2 inh 97
CC(C)N1CCN(Cc2coc3ccccc3c2=O)CC1CCO (stereo unspecified)	none
C[C@@H]1CCCCO[C@H](CN(C)Cc2ccc(C(F)(F)F)cc2)[C@@H](C)CN([C@H](C)CO)C(=O)c2cc(NS(=O)(=O)c3cn(C)cn3)ccc2O1	none (no result: SUMO HTRF inh, ALR H2O2 inh, UBC13 inh, RBBP9 inh, PREPL inh)
COc1ccccc1C(=O)C1CCCN(C(=O)c2cccnc2SC)C1 (stereo unspecified)	none
Cc1ccc(S(=O)(=O)CCC(=O)OCC(=O)c2cc(C)ccc2C)cc1	none (no result: SUMO HTRF inh, RBBP9 inh)
Cc1cccc(C(=O)Nc2scc(CC(C)C)c2C(=O)O)c1	ALR H2O2 inh 96.4
CCN(CCO)c1ncnc2c1sc1nc(C(C)C)c3c(c12)CC(C)(C)OC3	none
O=C(CN1C(=O)NC2(CCCC2)C1=O)Nc1nc2ccccc2[nH]1	none (no result: SUMO HTRF inh, RBBP9 inh)
N#C/C(=C\c1ccc(N2CCOCC2)o1)C(=O)NCCc1ccccc1	ALR H2O2 inh 88.7
Cn1cnnc1SCC(=O)c1cccc([N+](=O)[O-])c1	ALR H2O2 inh 83
CNC(=O)c1csc(-c2ccc(C)cc2)n1	ALR H2O2 inh 99
O=C(NN=Cc1ccccc1C(=O)O)c1cccc(S(=O)(=O)Nc2cccc(C(F)(F)F)c2)c1	none (no result: SUMO HTRF inh, RBBP9 inh)
COC(=O)c1sc(-c2ccc(Cl)cc2)cc1NC(=O)/C=C/C(=O)O	ALR H2O2 inh 83.9
CN(C)S(=O)(=O)c1ccc(NC(=O)CSc2ncnc3ccccc23)cc1	none (no result: ALR H2O2 inh)
O=C(NNc1ccc(O)cc1)c1ccc(Br)cc1	ALR H2O2 inh 99
CC(C)(C)Cc1c(-c2ccc(C#N)cc2)nc2ccc(Cl)cn12	none (no result: SUMO HTRF inh, ALR H2O2 inh, UBC13 inh, RBBP9 inh, PREPL inh)
CO/N=C/NC(=O)c1ccc([N+](=O)[O-])c(CS(=O)(=O)c2ccc(Cl)cc2)c1	ALR H2O2 inh 100
Cc1ccccc1C(=O)NC1CCN(C(=O)NC2CCCCC2)CC1	none (no result: RBBP9 inh)
O=C(COc1ccc2ccccc2c1)Nc1ccc(S(=O)(=O)N2CCCCCC2)cc1	none
CC(=O)Oc1cccc(N2C(=O)c3ccc(C(=O)Nc4c[nH]c(=O)[nH]c4=O)cc3C2=O)c1	none
O=C(Cc1coc2cc(O)ccc12)NNC(=O)c1cccs1	ALR H2O2 inh 99 (no result: SUMO HTRF inh, RBBP9 inh)
CC(C)CN(C(=O)COc1ccccc1C(=O)NCc1ccccc1)C1CCS(=O)(=O)C1 (stereo unspecified)	none (no result: SUMO HTRF inh, ALR H2O2 inh, UBC13 inh, RBBP9 inh, PREPL inh)
NC(=O)c1ccc(Nc2ccc([N+](=O)[O-])cc2[N+](=O)[O-])cc1	none
O=C(NCc1ccccc1)c1nc[nH]c1C(=O)N1CCN(c2ccccc2)CC1	ALR H2O2 inh 98 (no result: SUMO HTRF inh, RBBP9 inh)
O=C(CSC1=NCCS1)Nc1ccc(S(=O)(=O)N2CCCCCC2)cc1	ALR H2O2 inh 98
COc1cc(C(C)=O)ccc1OCC(O)CN1CCN(c2ccc(C)c(C)c2)CC1 (stereo unspecified)	ALR H2O2 inh 98 (no result: RBBP9 inh)
Nc1c(C(=O)NCC2CCCO2)sc(=S)n1-c1ccccc1 (stereo unspecified)	ALR H2O2 inh 85
